As a reminder, the IC50 is the concentration at which inhibition is half-maximal. Lower therefore signals greater potency. One may read the CLint scaled as a measure of how fast metabolising enzymes remove a compound, apart from limits set by blood flow. Broadly, the kinetic solubility is solubility judged after dilution from a stock solution rather than from solid. In general, AUC refers to the area under the concentration-time curve, a measure of exposure. One may read the half-life as the time needed for the level to fall by half in the phase considered. A higher half-life goes with slow decline. As a reminder, the Cmax is the peak of the concentration-time curve.

Series [1] concerns Trypanosoma brucei brucei. Nature of the series: Antiparasitic activity against Trypanosoma brucei brucei LAB 110 EATRO infected in mouse assessed as mean survival days at 2 mg/kg, ip qd for 4 days administered on 1st day of infection and measured through day 40 post infection. The class given is functional. Particulars: route intraperitoneal. The essentials: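 Mice in groups of five, infected i.p. on day 0 with 2.5 × 10^5 T. b. brucei LAB 110 EATRO parasites; i.p. dosing began day 1. Parasitemia checked twice weekly by microscopy of at least 20 fields of wet blood smears through day 40, with animals considered cured only when clear through day 40.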

The test system of series [2] is Trypanosoma brucei brucei. Nature of the series: Antiparasitic activity against Trypanosoma brucei brucei LAB 110 EATRO infected in mouse assessed as parasitemia cure incidence at 2 mg/kg, ip qd for 4 days administered on 1st day of infection and measured through day 40 post infection. Set-up: dose 2 mg/kg. The class given is functional, organism-based.
Series [3] relates to Trypanosoma brucei rhodesiense. Nature of the series: Antiparasitic activity against Trypanosoma brucei rhodesiense STIB 900 clone after 72 hrs by Alamar blue assay. The class given is functional, organism-based. The settings on record: STIB 900, 72 h. On the technique in general: Resazurin is reduced to fluorescent resorufin, in cell work by metabolically active cells.
Series [4] can be described thus: Metabolic stability in rat liver microsomes assessed as intrinsic clearance up to 45 mins by LC/MS/MS analysis. The class given is ADME, Microsome.
A short description of series [5]: Metabolic stability in human liver microsomes assessed as intrinsic clearance up to 45 mins by LC/MS/MS analysis. The class given is ADME, Microsome.
Series [6] is described as follows: Metabolic stability in rat hepatocytes assessed as intrinsic clearance up to 45 mins by LC/MS/MS analysis. Type of series: ADME, cell-based, Liver, Hepatocyte.
Series [7] can be described thus: Metabolic stability in human hepatocytes assessed as intrinsic clearance up to 45 mins by LC/MS/MS analysis. Type of series: ADME, cell-based, Liver, Hepatocyte.
Another series concerns the target CYP3A4 (Homo sapiens, UniProt P08684). Nature of the series: Inhibition of human cytochrome P450 3A4. The settings on record: human.
For the next series, the target named is CYP2D6 (Homo sapiens, UniProt P10635). Nature of the series: Inhibition of human cytochrome P450 2D6. The settings on record: human.
Chain of CYP2D6 (P10635 whole entry): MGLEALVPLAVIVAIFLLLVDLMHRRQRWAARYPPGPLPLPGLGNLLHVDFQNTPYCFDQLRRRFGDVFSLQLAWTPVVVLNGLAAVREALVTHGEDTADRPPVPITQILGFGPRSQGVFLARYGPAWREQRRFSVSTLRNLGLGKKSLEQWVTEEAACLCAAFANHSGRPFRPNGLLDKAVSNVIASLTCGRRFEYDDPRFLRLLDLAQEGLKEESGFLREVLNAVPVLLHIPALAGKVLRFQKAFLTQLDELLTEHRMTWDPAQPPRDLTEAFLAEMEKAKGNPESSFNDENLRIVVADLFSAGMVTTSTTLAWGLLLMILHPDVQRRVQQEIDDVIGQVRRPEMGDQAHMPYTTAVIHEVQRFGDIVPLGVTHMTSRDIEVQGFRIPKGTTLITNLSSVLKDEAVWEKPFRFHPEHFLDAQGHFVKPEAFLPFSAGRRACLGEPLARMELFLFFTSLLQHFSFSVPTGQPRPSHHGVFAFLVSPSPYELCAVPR
A further series deals with CYP2C9 (Homo sapiens, UniProt P11712). Nature of the series: Inhibition of human cytochrome P450 2C9. The settings on record: human.
Chain of CYP2C9 (P11712 whole entry): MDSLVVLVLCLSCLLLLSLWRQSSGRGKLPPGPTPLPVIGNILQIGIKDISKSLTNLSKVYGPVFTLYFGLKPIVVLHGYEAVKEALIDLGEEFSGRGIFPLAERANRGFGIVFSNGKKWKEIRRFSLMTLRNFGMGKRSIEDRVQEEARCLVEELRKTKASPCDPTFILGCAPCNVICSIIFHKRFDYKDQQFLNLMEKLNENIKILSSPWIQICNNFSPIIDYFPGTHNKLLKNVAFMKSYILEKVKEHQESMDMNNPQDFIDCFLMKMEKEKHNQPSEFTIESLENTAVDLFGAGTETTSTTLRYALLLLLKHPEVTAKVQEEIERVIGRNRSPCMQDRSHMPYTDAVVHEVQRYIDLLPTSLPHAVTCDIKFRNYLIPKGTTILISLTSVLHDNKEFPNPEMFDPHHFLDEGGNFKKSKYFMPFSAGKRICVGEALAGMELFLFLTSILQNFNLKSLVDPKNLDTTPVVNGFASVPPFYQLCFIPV
The next series deals with CYP2C19 (Homo sapiens, UniProt P33261). Nature of the series: Inhibition of human cytochrome P450 2C19. The settings on record: human.
Chain of CYP2C19 (P33261 whole entry): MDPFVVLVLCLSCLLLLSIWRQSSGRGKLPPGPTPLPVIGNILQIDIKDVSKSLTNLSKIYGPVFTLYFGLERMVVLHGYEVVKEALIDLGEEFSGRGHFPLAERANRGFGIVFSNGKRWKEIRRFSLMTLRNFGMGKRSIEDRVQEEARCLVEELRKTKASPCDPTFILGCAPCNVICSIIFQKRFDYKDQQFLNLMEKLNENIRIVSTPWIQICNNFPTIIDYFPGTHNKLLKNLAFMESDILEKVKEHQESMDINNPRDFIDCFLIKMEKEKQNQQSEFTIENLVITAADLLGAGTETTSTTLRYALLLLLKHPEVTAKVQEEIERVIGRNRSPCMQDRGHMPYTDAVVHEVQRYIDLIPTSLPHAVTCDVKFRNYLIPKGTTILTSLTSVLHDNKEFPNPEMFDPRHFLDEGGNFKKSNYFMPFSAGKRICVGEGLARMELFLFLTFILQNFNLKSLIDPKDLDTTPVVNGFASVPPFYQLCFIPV
The target in a further series is T1, CYP1A2 (Homo sapiens, UniProt P05177).
T1 sequence (P05177 whole entry): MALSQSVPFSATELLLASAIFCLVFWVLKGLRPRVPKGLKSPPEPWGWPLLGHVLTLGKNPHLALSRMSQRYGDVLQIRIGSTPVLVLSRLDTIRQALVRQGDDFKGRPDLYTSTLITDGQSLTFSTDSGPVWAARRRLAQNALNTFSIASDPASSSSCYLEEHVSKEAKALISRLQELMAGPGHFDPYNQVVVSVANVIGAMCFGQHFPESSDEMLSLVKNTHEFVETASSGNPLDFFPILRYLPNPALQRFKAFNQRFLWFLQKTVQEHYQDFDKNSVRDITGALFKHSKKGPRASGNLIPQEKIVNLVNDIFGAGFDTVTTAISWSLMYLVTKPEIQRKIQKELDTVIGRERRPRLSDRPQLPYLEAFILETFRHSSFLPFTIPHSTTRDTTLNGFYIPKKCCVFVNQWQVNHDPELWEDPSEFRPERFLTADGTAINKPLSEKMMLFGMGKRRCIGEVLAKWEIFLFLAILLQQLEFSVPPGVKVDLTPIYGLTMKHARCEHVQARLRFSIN
Nature of the series: Inhibition of human cytochrome P450 1A2. The settings on record: human.

Series [8] can be described thus: Protein binding in human plasma at pH 7.4 after 4 hrs. Type of series: ADME, cell-free. The settings on record: read-out: PPB (converted).
Series [9] can be described thus: Protein binding in mouse plasma at pH 7.4 after 4 hrs. The class given is ADME, cell-free. Particulars: read-out: PPB (converted).
Series [10] is described as follows: Kinetic solubility in phosphate-buffered saline at pH 7.4 after 16 to 24 hrs by UV spectrophotometry.
A short description of series [11]: AUC in mouse blood at 50 mg/kg, ip administered as single dose. Type of series: ADME, organism-based. The arrangement: dose 50 mg/kg, route intraperitoneal.
Series [12] in a line: AUC in mouse brain at 50 mg/kg, ip administered as single dose. The class given is ADME, organism-based. The arrangement: dose 50 mg/kg, route intraperitoneal.
Series [13] can be described thus: Half life in mouse at 50 mg/kg, ip administered as single dose. The class given is ADME, organism-based. The arrangement: dose 50 mg/kg, route intraperitoneal. The settings on record: in vivo.
Series [14] is described as follows: Cmax in mouse blood at 50 mg/kg, ip administered as single dose. Set-up: dose 50 mg/kg, route intraperitoneal. The class given is ADME, organism-based.
A short description of series [15]: Cmax in mouse brain at 50 mg/kg, ip administered as single dose. The class given is ADME, organism-based. Set-up: dose 50 mg/kg, route intraperitoneal.
The nature of the next series: in vivo. Particulars: mouse, brain, ip, 50 mg/kg.

Activity calls are given as the source filed them.

Chain of CYP3A4 (P08684 whole entry): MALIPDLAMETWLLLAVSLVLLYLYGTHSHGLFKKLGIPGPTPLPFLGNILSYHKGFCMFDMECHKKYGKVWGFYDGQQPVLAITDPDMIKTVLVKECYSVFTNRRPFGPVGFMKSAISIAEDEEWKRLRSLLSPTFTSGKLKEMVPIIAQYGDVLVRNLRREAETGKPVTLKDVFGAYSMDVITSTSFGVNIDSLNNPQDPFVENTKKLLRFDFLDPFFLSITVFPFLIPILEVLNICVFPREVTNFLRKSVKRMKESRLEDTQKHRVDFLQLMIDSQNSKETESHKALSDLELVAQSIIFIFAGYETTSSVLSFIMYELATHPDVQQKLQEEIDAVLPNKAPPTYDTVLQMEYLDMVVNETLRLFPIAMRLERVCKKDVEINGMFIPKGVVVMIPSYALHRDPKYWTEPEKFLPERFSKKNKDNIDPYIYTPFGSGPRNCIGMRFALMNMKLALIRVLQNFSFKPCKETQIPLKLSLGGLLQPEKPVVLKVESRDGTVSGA

As to `N=C(N)c1ccc(OCCCCCOc2ccc(C(=N)N)cc2)cc1` [PENTAMIDINE], the Survival in series [1] is >40 days. Besides, the result in [2] was Active.

For `CN(C/C=C\CN)C[C@H]1O[C@@H](n2cnc3c(N)ncnc32)[C@@H](F)[C@@H]1O`, the IC50 in [3] is 0.319 µM; on CYP3A4 it was > 5 µM; against CYP2D6 it was > 5 µM; on CYP2C9 it was > 5 µM; against CYP2C19, > 5 µM; against CYP1A2, > 5 µM. For the same compound, the CLint scaled in series [4] was < 11 mL/min/kg; in [5], < 4.2 mL/min/kg; in series [6] it was < 11 mL/min/kg; in series [7] it was < 4.2 mL/min/kg. For the same compound, the fraction unbound at 4 h was 0.678 in series [8] and 0.628 in series [9]. Also, the solubility (kinetic) in [10] is > 47 µg/mL.

In the case of `CN(C/C=C\CN)C[C@H]1O[C@@H](n2cnc3c(N)nc(Cl)nc32)[C@H](O)[C@@H]1O`, the IC50 was 0.259 µM in [3]; > 5 µM against CYP3A4; > 5 µM on CYP2D6; > 5 µM against CYP2C9; > 5 µM at CYP2C19; > 5 µM on CYP1A2. Further, the CLint scaled in [4] was < 11 mL/min/kg; in [5], < 4.2 mL/min/kg; in [6] it was < 11 mL/min/kg; in series [7], < 4.2 mL/min/kg. Further, the fraction unbound at 4 h in series [8] was 0.61; in series [9], 0.578. The AUC came out at 22100 ng·h/mL in series [11] and 400 ng·h/mL in series [12]. In series [13], this compound had a half-life of 1.66 h. For the same compound, the maximum concentration (Cmax) in series [14] is 39000 ng/mL; in [15], 110 ng/mL. The Kp in “in vivo” worked out at 1.79. For the same compound, in series [10], the kinetic solubility is > 51 µg/mL.

These data come from ChEMBL document CHEMBL1649443, “Novel S-adenosylmethionine decarboxylase inhibitors for the treatment of human African trypanosomiasis” (Antimicrob Agents Chemother, 2009).
